Measured values gathered from unrelated publications.
Compare with care: the assays were run in different laboratories.
BTK: Tyrosine-protein kinase BTK (BTK, Homo sapiens, UniProt Q06187)

| SMILES | target | assay | system | conditions | endpoint | value |
| --- | --- | --- | --- | --- | --- | --- |
| C=CC(=O)N1CCC[C@@H]1Cn1nc(-c2ccc(Oc3ccccc3)cc2F)c2c(N)ncnc21 | BTK | enzyme activity, inhibitor |  |  | KI (inactivation) | 1.8 nM |
| CC(C)C[C@H](NC(=O)[C@H](CC(C)C)NC(=O)CNC(=O)[C@H](C)NC(=O)[C@H](C)NC(=O)[C@H](CCCNC(=N)N)NC(=O)CNC(=O)CCCCNC(=O)CCCCNC(=O)CCCCNC(=O)[C@H](CCCCN)NC(=O)[C@H](Cc1ccc(O)cc1)NC(=O)CCc1c[nH]c2ccccc12)C(N)=O | Neuropeptides B/W receptor type 1 (NPBWR1, Homo sapiens, UniProt P48145) | cAMP, agonist, TR-FRET |  |  | Emax | 94% |
| CC(C)(C=C(C#N)C(=O)N1CCC[C@H]1Cn1nc(-c2ccc(Oc3ccccc3)cc2F)c2c(N)ncnc21)N1CCOCC1 | BTK | enzyme activity, inhibitor |  |  | kinact/KI | 400000 M⁻¹ s⁻¹ |
| COc1ccc(F)cc1C(=O)NCc1ccc(-c2nn([C@@H](C)C(F)(F)F)c(N)c2C(N)=O)cc1 | BTK | binding, SPR |  |  | koff | 7.9e-05 s⁻¹ |
| Cc1ccc(C(=O)Nc2ccc(CN3CCN(C)CC3)c(C(F)(F)F)c2)cc1C#Cc1cnc2cccnn12 | Mitogen-activated protein kinase kinase kinase 19 (MAP3K19, Homo sapiens, UniProt Q56UN5) | enzyme activity, inhibitor |  | 23.5 nM | remaining activity | 54% |
| COc1cccc(OC)c1-c1cc(C(=O)N[C@@H](CC(C)C)C(=O)O)nn1-c1ccnc2cc(Cl)ccc12 | Neurotensin receptor type 1 (NTSR1, Homo sapiens, UniProt P30989) | calcium signal, agonist | CHO |  | Emax | 63% |
| COc1cc(Nc2cnc(C#N)c(O[C@H](C)CN(C)C)n2)ncc1-c1cnn(C)c1 | Serine/threonine-protein kinase tousled-like 1 (TLK1, Homo sapiens, UniProt Q9UKI8) | enzyme activity, inhibitor, radiometric |  | 1 µM | remaining activity | 95% |
| Nc1ncnc2occ(-c3ccc(NC(=O)Nc4cc(C(F)(F)F)ccc4F)cc3)c12 | Cyclin-dependent kinase 11A (CDK11A, Homo sapiens, UniProt Q9UQ88) | cell-free assay |  | 20 µM | remaining signal | 0.3% |
